ChEMBL document CHEMBL4513216, “Probing the Open Global Health Chemical Diversity Library for Multistage-Active Starting Points for Next-Generation Antimalarials” (ACS Infect Dis, 2020)

Test: Toxicity liver stage against HepG2, at 10uM
Type: cell-based
Set-up: test concentration 10 uM, cell line HepG2-A16-CD81EGFP
Conditions: human, HepG2-A16-CD81EGFP cells; read-out: INHIBITION
How it was run: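 Uninfected HepG2-A16-CD81EGFP cells, 3 × 10^3 per well, 1536-well, plated on prespotted compound at 10 μM final, parasite-free screening media added to match infected plates; puromycin 10 μM positive, DMSO 0.5% negative; run in parallel with 48 h PbLuc assay at 37 °C, 5% CO2; viability by CellTiter-Glo luminescence, normalized to controls.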

| SMILES | cytotoxicity at 10 µM [%] |
| --- | --- |
| O=C(NC[C@H]1OC[C@@H](NC2CCOCC2)[C@@H]1O)Nc1ccccc1 | -5.75 |
| CC(C)N[C@@H]1CO[C@H](CNC(=O)Nc2ccccc2)[C@H]1O | 1.53 |
| Cc1ccc2nc(CSCC(=O)Nc3nnc(C(C)C)s3)cc(=O)n2c1 | -4.44 |
| COc1cc(CN2CCCCCC2c2cccs2)cc(OC)c1O (stereo not given) | 8.6 |
| O=C(C1CC1)N1CCN2C[C@H](c3ccccc3)[C@@H](CO)[C@H]2C1 | 4.9 |
| Cc1nn2c(NC(=O)CSc3nccn3C)csc2nc1=O | 9.71 |
| O=c1c(NCc2ccccn2)c(NCC(O)CN2CCOCC2)c1=O (stereo not given) | -54.5 |
| N#Cc1cccnc1OC1CCN(S(=O)(=O)c2ccc(Br)cc2)CC1 | 3.61 |
| O=S(=O)(NCC(O)c1ccc2c(c1)CCO2)c1ccccc1F (stereo not given) | -8.25 |
| Cn1cc(C(=O)Nc2ccc(CC(=O)NCC(F)(F)F)cc2)nn1 | 10.8 |
| CCn1ncc2c1CN(C(=O)c1ccc3c(c1)OCO3)CC2COC (stereo not given) | 8.7 |
| Cc1noc(C2CN(S(C)(=O)=O)Cc3ccnn3C2)n1 (stereo not given) | 4.92 |
| COCC1CN(S(=O)(=O)C2CC2)Cc2ncn(CC3CC3)c21 (stereo not given) | 9.03 |
| COc1cccc(Cn2c(=O)n(C)c(=O)c3sccc32)c1 | 3.29 |
| Cc1cc(O)n(-c2ccccc2Cl)c(=O)c1C#N | 2.96 |
| COCCC(=O)Nc1cnn(COc2ccc(F)cc2Cl)c1 | -8.68 |
| O=C(c1ccnn1COc1ccc(Cl)cc1)N1CCOCC1 | -3.94 |
| CN(C)Cc1cccc(-c2cccnc2C(=O)NCc2cn(C)cn2)c1 | 4.09 |
| Cc1nc(Nc2ncc(C)s2)cc(C2CCCN2S(C)(=O)=O)n1 (stereo not given) | -37.6 |
| c1cc(-c2nc(C3CCN(Cc4ccsc4)CC3)no2)ccn1 | -26.5 |
| C[C@]1(O)CN(Cc2ncccc2F)CC[C@@H]1Oc1cccc(F)c1 | -2.11 |
| CC(=O)N1CCC(c2ccnc(Nc3cnccn3)n2)C1 (stereo not given) | -0.182 |

| SMILES | cytotoxicity at 10 µM [%] |
| --- | --- |
| CC(C)(C)c1n[nH]cc1CN1CCc2nc3ccsc3c(=O)n2CC1 | 6.12 |
| Cc1ccc(OCCCNC(=O)C(C)Sc2nncn2C)cc1 (stereo not given) | -45 |
| Cc1ccc(C)c(CC(=O)NC2CCC(N3C(=O)CCC3=O)CC2)c1 (stereo not given) | -1.32 |
| CCN1CCN(c2ccccc2NC(=O)NCc2ccon2)CC1 | 10.4 |
| CN(Cc1ccco1)C(=O)C1CCCc2ccccc21 (stereo not given) | 3.68 |
| NC(=O)CSCC(=O)NCC1CCCC1 | 3.15 |
| COCCNC(=O)N1CCOCC1c1c(C)nn(C)c1C (stereo not given) | -8.18 |
| Cc1cc(C)n(CC(C)NC(=O)NCc2c(C)cc(C)[nH]c2=O)n1 (stereo not given) | -6.58 |
| N#Cc1cccc(CN2CCCC2c2ccc[nH]2)c1 (stereo not given) | -11.9 |
| CCN(CC)CC(=O)Nc1ccc(-n2ccc(C(N)=O)n2)cc1 | -6.9 |
| Cc1ccc(O)c(C(=O)N2CCCC2CC(=O)c2cnn(C)c2)c1 (stereo not given) | -3.81 |
| CCN(C1CCN(Cc2ncc(C(C)(C)C)o2)CC1)S(C)(=O)=O | -4.15 |
| CCC(CC)C(=O)Nc1ccc2oc(=O)n(CCN(C)C)c2c1 | -13.7 |
| Cc1cc2n(n1)CC(CNC1CCN(Cc3ccccn3)CC1)CN2 (stereo not given) | 3.67 |
| CC(C)c1noc(CCCC(=O)NC(C)c2nnc3n2CCC3)n1 (stereo not given) | 9.96 |
| O=C1NCC2CN(Cc3ccccc3OCc3ccccn3)CCN12 (stereo not given) | -1.36 |
| COc1ccc(N(C(=O)c2ccccn2)C(C)C)cc1F | -1.26 |
| CS(=O)(=O)CCSCc1ccc(Br)c(F)c1 | 0.49 |
| O=C(C[S+]([O-])Cc1c(Cl)cccc1Cl)N1CCc2sccc2C1 (stereo not given) | -7.23 |
| Cc1cccc(C(C)(C)NC(=O)CCS(C)(=O)=O)c1 | 2.41 |
| CCCc1nc(C)c(C(=O)NCCn2ccnc2)s1 | 8.14 |
| Cc1cccc2c(CCNC(=O)NCCC[S+](C)[O-])c[nH]c12 (stereo not given) | -25.4 |

| SMILES | cytotoxicity at 10 µM [%] |
| --- | --- |
| N#Cc1cccc(S(=O)(=O)Nc2c(F)cccc2N2CCCC2)c1 | 2.62 |
| CCN(C(=O)NCc1ccccc1OC(F)F)C(C)c1cccnc1 (stereo not given) | -2.28 |
| Cc1n[nH]c(SCC(=O)NC(c2ccncc2)C(C)C)n1 (stereo not given) | 16.4 |
| O=C(NCc1ccccc1F)Nc1ccn(CCN2CCOCC2)n1 | -7.85 |
| CN(CCOc1ccc(Cl)cc1)Cc1ccc(S(=O)(=O)N(C)C)o1 | 33.6 |
| CC(C)Cc1noc(CN2CCOCC2C)n1 (stereo not given) | 2.8 |
| Cc1cccc(C(=O)N2CCN(CCC(C)C)CC2)n1 | -3.53 |
| O=C(Nc1ccncc1)NC1CCN(c2ccccc2Cl)C1=O (stereo not given) | -43.6 |
| CSCC(=O)Nc1nccn1Cc1ccc(Br)cc1 | -45.8 |
| COc1cc(N2C[C@@H]3COC[C@@H](Cc4nnc(C)o4)[C@@H]3C2)ncn1 | -112 |
| CC(C)N1CCCC2(CCN(C(=O)COCC(F)(F)C(F)F)C2)C1=O (stereo not given) | 13.1 |
| C=Cc1ccc(C(=O)N2CCCC(Nc3ccccc3)C2)cc1 (stereo not given) | -9.01 |
| O=C(N[C@H]1CN(c2nc(CO)cs2)C[C@@H]1C1CC1)C1CCCCC1 | -0.464 |
| CCc1ncc(C(=O)N(CCOC)Cc2nccs2)cn1 | -1.47 |
| CCCS(=O)(=O)NCc1cccnc1Oc1ccc(C)c(F)c1F | -2.19 |
| CCC(=O)Nc1cccc(C(=O)NCCC2=CSC3=NCCCN23)c1 | 1.93 |
| Cc1cc(-c2nn(C)c(Cl)c2CN2CCC3(CC2)[C@H](O)C[C@@H]3O)no1 | -5.66 |
| Cc1ccc2nc(-c3cnc(N)nc3)c(C)c(C(=O)N(C)C)c2c1 | -13.8 |
| CCCC(C)NCc1cccnc1N1CCN(c2ccccn2)CC1 (stereo not given) | 6.99 |
| CN(Cc1cc2n(n1)CCNC2)Cc1noc(C2CCC2)n1 | 15.2 |
| CSCCN1CCC(NC(=O)c2cccc(C3CCCNC3)c2)CC1 (stereo not given) | 0.49 |
| CCO[C@H]1C[C@@H](O)C12CCN(C1Cc3ccccc3C1)CC2 | 4.54 |

| SMILES | cytotoxicity at 10 µM [%] |
| --- | --- |
| COC(=O)c1ccc(-c2noc(CN(CCO)Cc3cccs3)n2)cc1 | 6.43 |
| Nc1nc(CCC(=O)N2C[C@H](c3ccccc3)[C@@H](N)C2)cs1 | 4.49 |
| CC(C)OC(=O)N1CCCC(c2nccn2Cc2ccncc2)C1 (stereo not given) | 4.56 |
| Cn1cnnc1CCC(=O)N1CCCC(OCc2cccnc2)C1 (stereo not given) | 2.66 |
| COCCN(C)C[C@@H]1CN(C(=O)NC2CCCCC2)C[C@@H]1CO | 3.41 |
| CSc1ncc(CNC(C)c2cnn(-c3ccc(F)cc3F)c2C)cn1 (stereo not given) | 2.77 |
| Cc1ccc(CN2CCN(Cc3ccncc3)CC2=O)cc1 | -5.64 |
| Cc1ncc(CC(=O)N2CCC3(CCC(=O)N(C4CC4)C3)CC2)c(=O)[nH]1 | -45.1 |
| CC1CCCN(Cc2ccc(C(N)=O)cc2)C1 (stereo not given) | -10.4 |
| CC(C1CCN(Cc2cnn(C)c2C2CC2)CC1)N(C)C (stereo not given) | 7.88 |
| CN(C)CCn1ccnc1C1CCN(c2cc(N)nc(N)n2)CC1 | 0.829 |
| Cc1nc[nH]c1-c1nccn1-c1ccc(C(N)=O)c(N2CCCC2)c1 | 6.23 |
| O=C(c1nc2sccn2c1-c1ncc[nH]1)N1CCCCC1 | 7.52 |
| CC(C)(C)n1cc(C2=CCN(CCc3ccccc3)CC2)cn1 | 14.3 |
| O=C(c1cccs1)N1CCC(n2nc(-c3ccco3)ccc2=O)CC1 | -6.62 |
| COCC(=O)N1CCC(c2nccnc2Oc2cccnc2C)CC1 | 6.79 |
| CC1CN(C)CCN1C(=O)c1ccn(-c2cccc(F)c2)n1 (stereo not given) | -1.87 |
| Cc1nc(C)n(CC2CN(Cc3cc(C#N)ccc3F)CCO2)n1 (stereo not given) | -1.56 |
| COCc1cccc(CNCc2c(C(C)C)nn(C)c2N(C)C)c1 | -7.16 |
| Cc1cc(C)c(CNC(=O)c2ccc3c(c2)CCC3)c(=O)[nH]1 | 0.983 |
| CNS(=O)(=O)c1ccc(CNC(=O)Nc2cn[nH]c2)cc1 | -8.75 |
| Cc1cnn(CCNCC(O)COc2cc(Cl)ccc2Cl)c1 (stereo not given) | 2.22 |

| SMILES | cytotoxicity at 10 µM [%] |
| --- | --- |
| Cn1ncc2c1CCCC2NCc1cccc2c1OCCCO2 (stereo not given) | -9.86 |
| O=C(CCc1ccccc1F)NS(=O)(=O)c1ccc2c(c1)OCCO2 | -18.6 |
| Cc1ccn2ncc(C(=O)N3CCCC(n4cccn4)C3)c2n1 (stereo not given) | -24.3 |
| CCc1ncncc1C(=O)N1CCN(Cc2ccco2)CC1 | -4.91 |
| CN1CCN(C(=O)c2ccc(=O)n(C)c2)c2ccccc21 | -11.5 |
| CCC(=O)NC1CCN(c2cccc(CC)c2)CC1 | -4.16 |
| Cc1cccc(C)c1OCCNC(=O)NC(C)c1nncn1C (stereo not given) | 7.8 |
| CC1(C)CC(N(Cc2ccncc2)Cc2cccnc2)CC(C)(C)N1 | -14.6 |
| Cc1cc(C[C@@H]2COC[C@H]2NCc2ccc(Cl)c(Cl)c2)on1 | -5.44 |
| Cc1nnc(N2C[C@@H](OCCCn3cccn3)[C@H]3OCCC[C@H]32)s1 | -8.19 |
| Cc1noc([C@@H]2CC[C@@H]3[C@@H](CCN3c3nnc(C)s3)O2)n1 | 9.28 |
| Cc1cnc(N2CCC3(CC2)CC3CNC(=O)C2CCC2)nc1 (stereo not given) | 38 |
| CC(C)(C)C(=O)N1C[C@H](c2ccsc2)[C@H]2CN(C3CCCCC3)CC[C@H]21 | 5.9 |
| Cc1ccc(N2CCO[C@H]3CN(Cc4ccccn4)C[C@H]32)nn1 | -79.8 |
| O=C(CC1CC1)NCc1cn2c(n1)CN(Cc1cccc(F)c1)CC2 | -85.8 |
| Cc1ccc2c(CC(=O)N(C)CCN(C)C)c(C)[nH]c2c1C | 8.42 |
| CN1CCCCC12CCN(C(=O)c1cccn1C)CC2 | 8.22 |
| O=C(COc1ccccc1)N1C[C@@H]2COC[C@]2(COc2cccnc2)C1 | -100 |
| O=C(C1CCCCC1)N1CCC2(CCCN2CC2CC2)CC1 | 3.56 |
| CCS(=O)(=O)N1CCOC2(CCCN(c3ccccn3)C2)C1 (stereo not given) | 3.16 |
| CN1[C@@H]2CC[C@H]1CN(C(=O)CCc1csc(N)n1)CC2 | -0.0143 |
| O=C(NCC1CCC(c2nnc(-c3cccnc3)o2)CC1)C1CC1 (stereo not given) | 3.15 |
